{
  "source": "ChEMBL document CHEMBL1123257",
  "about": "“Synthesis of sulfur analogues of alkyl lysophospholipid and neoplastic cell growth inhibitory properties” (1986)",
  "format_in_all_cases": "functional",
  "key": {"BG-1 cell line [1]": {"system": "BG-1 cell line", "experiment": "Compound was evaluated for its effect on colony growth of human ovarian adenocarcinoma cell line BG-1 at 10.0 ug/mL", "summary_of_the_method": "(§1)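 Single-cell suspensions of BG-1 or BG-3 human ovarian carcinoma cells (derived from primary explants, now kept in continuous culture) were plated in soft agarose clonogenic culture. Cells were exposed continuously to phospholipid analogue over a three-log concentration range, with untreated cultures as controls. After 7 days at 37 °C/7.5% CO2, colonies were scored by inverted microscopy and automated image analysis.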"}, "BG-1 cell line [2]": {"system": "BG-1 cell line", "experiment": "Compound was evaluated for its effect on colony growth of human ovarian adenocarcinoma cell line BG-1 at 3.0 ug/mL", "summary_of_the_method": "as §1"}, "BG-1 cell line [3]": {"system": "BG-1 cell line", "experiment": "Compound was evaluated for its effect on colony growth of human ovarian adenocarcinoma cell line BG-1 at 30.0 ug/mL", "summary_of_the_method": "as §1"}, "BG-3 [4]": {"system": "BG-3", "experiment": "Compound was evaluated for its effect on colony growth of human ovarian adenocarcinoma cell line BG-3 at 0.0 ug/mL,", "summary_of_the_method": "as §1"}, "BG-3 [5]": {"system": "BG-3", "experiment": "Compound was evaluated for its effect on colony growth of human ovarian adenocarcinoma cell line BG-3 at 0.03 ug/mL", "summary_of_the_method": "as §1"}, "BG-3 [6]": {"system": "BG-3", "experiment": "Compound was evaluated for its effect on colony growth of human ovarian adenocarcinoma cell line BG-3 at 0.1 ug/mL", "summary_of_the_method": "as §1"}, "BG-3 [7]": {"system": "BG-3", "experiment": "Compound was evaluated for its effect on colony growth of human ovarian adenocarcinoma cell line BG-3 at 0.3 ug/mL", "summary_of_the_method": "as §1"}, "BG-3 [8]": {"system": "BG-3", "experiment": "Compound was evaluated for its effect on colony growth of human ovarian adenocarcinoma cell line BG-3 at 1.0 ug/mL", "summary_of_the_method": "as §1"}, "BG-3 [9]": {"system": "BG-3", "experiment": "Compound was evaluated for its effect on colony growth of human ovarian adenocarcinoma cell line BG-3 at 10.0 ug/mL", "summary_of_the_method": "as §1"}, "BG-3 [10]": {"system": "BG-3", "experiment": "Compound was evaluated for its effect on colony growth of human ovarian adenocarcinoma cell line BG-3 at 3.0 ug/mL", "summary_of_the_method": "as §1"}, "BG-3 [11]": {"system": "BG-3", "experiment": "Compound was evaluated for its effect on colony growth of human ovarian adenocarcinoma cell line BG-3 at 30.0 ug/mL", "summary_of_the_method": "as §1"}, "BG-1 cell line [12]": {"system": "BG-1 cell line", "experiment": "Compound was evaluated for its effect on colony growth of human ovarian adenocarcinoma cell line BG-1 at 0.0 ug/mL", "summary_of_the_method": "as §1"}, "BG-1 cell line [13]": {"system": "BG-1 cell line", "experiment": "Compound was evaluated for its effect on colony growth of human ovarian adenocarcinoma cell line BG-1 at 0.03 ug/mL", "summary_of_the_method": "as §1"}, "BG-1 cell line [14]": {"system": "BG-1 cell line", "experiment": "Compound was evaluated for its effect on colony growth of human ovarian adenocarcinoma cell line BG-1 at 0.1 ug/mL", "summary_of_the_method": "as §1"}, "BG-1 cell line [15]": {"system": "BG-1 cell line", "experiment": "Compound was evaluated for its effect on colony growth of human ovarian adenocarcinoma cell line BG-1 at 0.3 ug/mL", "summary_of_the_method": "as §1"}, "BG-1 cell line [16]": {"system": "BG-1 cell line", "experiment": "Compound was evaluated for its effect on colony growth of human ovarian adenocarcinoma cell line BG-1 at 1.0 ug/mL", "summary_of_the_method": "as §1"}},
  "data": [
    {"smiles": "CCCCCCCCCCCCCCCCSCC(COP(=O)([O-])OCC[N+](C)(C)C)OCC", "note": "(stereo unspecified)", "values": [
      {"measurement": "Control", "setting": "BG-1 cell line [1]", "value": 2, "unit": "%"},
      {"measurement": "Control", "setting": "BG-1 cell line [2]", "value": 2, "unit": "%"},
      {"measurement": "Control", "setting": "BG-1 cell line [3]", "value": 2, "unit": "%"},
      {"measurement": "Control", "setting": "BG-3 [4]", "value": 100, "unit": "%"},
      {"measurement": "Control", "setting": "BG-3 [5]", "value": 56, "unit": "%"},
      {"measurement": "Control", "setting": "BG-3 [6]", "value": 54, "unit": "%"},
      {"measurement": "Control", "setting": "BG-3 [7]", "value": 56, "unit": "%"},
      {"measurement": "Control", "setting": "BG-3 [8]", "value": 17, "unit": "%"},
      {"measurement": "Control", "setting": "BG-3 [9]", "value": 3, "unit": "%"},
      {"measurement": "Control", "setting": "BG-3 [10]", "value": 2, "unit": "%"},
      {"measurement": "Control", "setting": "BG-3 [11]", "value": 2, "unit": "%"},
      {"measurement": "Control", "setting": "BG-1 cell line [12]", "value": 100, "unit": "%"},
      {"measurement": "Control", "setting": "BG-1 cell line [13]", "value": 65, "unit": "%"},
      {"measurement": "Control", "setting": "BG-1 cell line [14]", "value": 64, "unit": "%"},
      {"measurement": "Control", "setting": "BG-1 cell line [15]", "value": 53, "unit": "%"},
      {"measurement": "Control", "setting": "BG-1 cell line [16]", "value": 8, "unit": "%"}
    ]}
  ]
}
